Data reported in ChEMBL document CHEMBL4308874, “Discovery and optimization of 3,4,5-trimethoxyphenyl substituted triazolylthioacetamides as potent tubulin polymerization inhibitors” (Bioorg Med Chem Lett, 2019).

Key:
HT-29 = experiment: Cytotoxicity against human HT-29 cells assessed as inhibition of cell growth after 48 hrs by MTT assay; type: functional, cell-based; conditions: HT-29, 48 h
HCT-116 = experiment: Cytotoxicity against human HCT116 cells assessed as inhibition of cell growth after 48 hrs by MTT assay; type: functional, cell-based; conditions: HCT-116, 48 h
MCF7 = experiment: Cytotoxicity against human MCF7 cells assessed as inhibition of cell growth after 48 hrs by MTT assay; type: functional, cell-based; conditions: MCF7, 48 h
HeLa [1] = experiment: Cytotoxicity against human HeLa cells assessed as inhibition of cell growth after 48 hrs by MTT assay; type: functional, cell-based
Tubulin = experiment: Inhibition of tubulin (unknown origin) polymerization; type: protein-complex assay, Homo sapiens
Tubulin (Homo sapiens) = Tubulin (Homo sapiens) (UniProt P68371+Q9H4B7+P0DPH7+P68366+Q13509+Q71U36+P04350+Q3ZCM7+P07437+P68363+Q9BQE3+Q6PEY2+Q13885+Q9BVA1+Q9BUF5); experiment: Inhibition of tubulin (unknown origin) polymerization at 10 uM relative to control; type: protein-complex assay
Procedure, shortened: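 Tubulin polymerization inhibition measured with compound at a final concentration of 10 μM, expressed as percent inhibition.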

HeLa [2] = experiment: Cell cycle arrest in human HeLa cells assessed as accumulation at S phase at 0.5 uM after 48 hrs by propidium iodide staining based flow cytometry (reference value: 20.31%); type: functional
HeLa [3] = experiment: Cell cycle arrest in human HeLa cells assessed as accumulation at G0/G1 phase at 0.5 uM after 48 hrs by propidium iodide staining based flow cytometry (reference value: 66.77%); type: functional
HeLa [4] = experiment: Cell cycle arrest in human HeLa cells assessed as accumulation at G2/M phase after 48 hrs by propidium iodide staining based flow cytometry; type: functional
HEK293 = experiment: Cytotoxicity against HEK293 cells assessed as inhibition of cell growth after 48 hrs by MTT assay; type: cell-based; conditions: Homo sapiens, HEK293, 48 h
HeLa [5] = experiment: Cell cycle arrest in human HeLa cells assessed as accumulation at G2/M phase at 0.25 uM after 48 hrs by propidium iodide staining based flow cytometry (reference value: 12.91%); type: functional
HeLa [6] = experiment: Cell cycle arrest in human HeLa cells assessed as accumulation at S phase at 0.25 uM after 48 hrs by propidium iodide staining based flow cytometry (reference value: 20.31%); type: functional
HeLa [7] = experiment: Cell cycle arrest in human HeLa cells assessed as accumulation at G2/M phase at 0.5 uM after 48 hrs by propidium iodide staining based flow cytometry (reference value: 12.91%); type: functional
HeLa [8] = experiment: Cell cycle arrest in human HeLa cells assessed as accumulation at G0/G1 phase at 0.25 uM after 48 hrs by propidium iodide staining based flow cytometry (reference value: 66.77%); type: functional

Row | inhibition (Tubulin (Homo sapiens)) [%] | SMILES | IC50 (HT-29) [µM] | IC50 (HCT-116) [µM] | IC50 (MCF7) [µM] | IC50 (HeLa [1]) [µM] | also measured
1 | – | COc1cc(-c2nnc(SCC(=O)Nc3ccc(N4CCCCC4)cc3)n2N)cc(OC)c1OC | 75.3 | > 100 | > 100 | 54.9 | –
2 | – | COc1ccc(NC(=O)CSc2nnc(-c3cc(OC)c(OC)c(OC)c3)n2N)cc1OC | > 100 | > 100 | > 100 | 54.2 | –
3 | 55 | COc1cc(-c2nnc(SCC(=O)Nc3ccc(C)cc3)n2N)cc(OC)c1OC | 0.82 | – | 26.8 | 1.61 | IC50 (Tubulin): 5.9 µM
4 | – | COc1cc(-c2nnc(SCC(=O)Nc3ccc(C(C)C)cc3)n2N)cc(OC)c1OC | > 100 | 74.8 | > 100 | 13.7 | –
5 | – | COc1cc(-c2nnc(SCC(=O)Nc3c(C)cc(C)cc3C)n2N)cc(OC)c1OC | > 100 | > 100 | > 100 | 82.8 | –
6 | – | COc1ccc(/C=C\c2cc(OC)c(OC)c(OC)c2)cc1O [COMBRETASTATIN A4] | 1.96 | – | – | 0.007 | –
7 | 38 | CCc1ccc(NC(=O)CSc2nnc(-c3cc(OC)c(OC)c(OC)c3)n2N)cc1 | 0.84 | 71.4 | 25.4 | 0.05 | Activity (HeLa [2]): 2%; Activity (HeLa [3]): 43.23%; Activity (HeLa [4]): Dose-dependent effect; IC50 (HEK293): > 100 µM; Activity (HeLa [5]): 27.3%; Activity (HeLa [6]): 25.35%; Activity (HeLa [7]): 54.77%; Activity (HeLa [8]): 47.35%
8 | – | COc1ccc(NC(=O)CSc2nnc(-c3cc(OC)c(OC)c(OC)c3)n2N)cc1O | > 100 | > 100 | > 100 | 34.8 | –
9 | – | COc1ccc(NC(=O)CSc2nnc(-c3cc(OC)c(OC)c(OC)c3)[nH]2)cc1 | > 100 | > 100 | > 100 | > 100 | –
10 | 19 | CCCc1ccc(NC(=O)CSc2nnc(-c3cc(OC)c(OC)c(OC)c3)n2N)cc1 | 50.8 | 41.8 | 41.2 | 18.7 | –
11 | 25 | COc1ccccc1NC(=O)CSc1nnc(-c2cc(OC)c(OC)c(OC)c2)n1N | 0.13 | 82.9 | > 100 | 0.16 | IC50 (HEK293): > 100 µM
12 | – | COc1cc(-c2nnc(SCC(=O)Nc3ccc(C)cc3F)n2N)cc(OC)c1OC | 0.13 | > 100 | > 100 | 0.04 | IC50 (HEK293): 61.1 µM
13 | 25 | COc1cc(-c2nnc(SCC(=O)Nc3cccc(C)c3)n2N)cc(OC)c1OC | 4.87 | > 100 | 47.1 | 2.96 | –
14 | – | CCCc1ccc(NC(=O)CSc2nnc(-c3cc(OC)c(OC)c(OC)c3)[nH]2)cc1 | > 100 | > 100 | > 100 | > 100 | –
15 | – | COc1cc(-c2nnc(SCC(=O)Nc3ccc(C(C)(C)C)cc3)n2N)cc(OC)c1OC | > 100 | > 100 | > 100 | 49.6 | –
16 | 21 | COc1cc(-c2nnc(SCC(=O)N(C)c3ccc(C)cc3)n2N)cc(OC)c1OC | > 100 | > 100 | > 100 | 21.3 | –

Row | inhibition (Tubulin (Homo sapiens)) [%] | SMILES | IC50 (HT-29) [µM] | IC50 (HCT-116) [µM] | IC50 (MCF7) [µM] | IC50 (HeLa [1]) [µM] | also measured
17 | – | COc1cc(-c2nnc(SCC(=O)NC3CCCCC3)n2N)cc(OC)c1OC | > 100 | > 100 | 80.6 | 59.7 | –
18 | 11 | CCc1ccc(NC(=O)CSc2nnc(-c3cc(OC)c(OC)c(OC)c3)[nH]2)cc1 | > 100 | > 100 | > 100 | 33.9 | –
19 | 17 | COc1cc(-c2nnc(SCC(=O)Nc3ccc(C)cc3)n2-n2cccc2)cc(OC)c1OC | 2.94 | 26.6 | > 100 | > 100 | –
20 | – | COc1cc(-c2nnc(SCC(=O)c3ccc(Cl)cc3)n2-n2cccc2)cc(OC)c1OC | > 100 | > 100 | > 100 | > 100 | –
21 | – | COc1ccc(NC(=O)CSc2nnc(-c3cc(OC)c(OC)c(OC)c3)n2-n2cccc2)cc1 | > 100 | > 100 | > 100 | > 100 | –
22 | – | COc1ccc(NC(=O)CSc2nnc(-c3cc(OC)c(OC)c(OC)c3)[nH]2)cc1O | > 100 | > 100 | > 100 | > 100 | –
23 | – | COc1cc(-c2nnc(SCC(=O)Nc3ccc(C)cc3)[nH]2)cc(OC)c1OC | > 100 | > 100 | > 100 | > 100 | –
24 | 24 | COc1ccc(NC(=O)CSc2nnc(-c3cc(OC)c(OC)c(OC)c3)n2N)cc1 | 15.2 | 61.1 | > 100 | 2.96 | –
25 | – | COc1cc(-c2nnc(SCC(=O)Nc3ccc(N(C)C)cc3)n2N)cc(OC)c1OC | 43.1 | > 100 | > 100 | 23.8 | –
26 | – | COc1ccc(NC(=O)CSc2nnc(-c3cc(OC)c(OC)c(OC)c3)n2-n2cccc2)cc1OC | > 100 | > 100 | > 100 | > 100 | –
27 | – | COc1cc(-c2nnc(SCC(=O)Oc3ccc(C)cc3)n2N)cc(OC)c1OC | > 100 | > 100 | > 100 | > 100 | –
28 | – | COc1cccc(NC(=O)CSc2nnc(-c3cc(OC)c(OC)c(OC)c3)n2N)c1 | 3.15 | – | 52.6 | – | –
29 | 18 | COc1cc(-c2nnc(SCC(=O)Nc3ccc(C)c(C)c3)n2N)cc(OC)c1OC | 1.21 | > 100 | > 100 | 0.88 | –
30 | – | COc1cccc(NC(=O)CSc2nnc(-c3cc(OC)c(OC)c(OC)c3)[nH]2)c1 | > 100 | > 100 | > 100 | > 100 | –
31 | – | COc1cc(-c2nnc(SCC(=O)c3ccc(C)cc3)n2-n2cccc2)cc(OC)c1OC | > 100 | > 100 | > 100 | > 100 | –
